The record followed here is paper PMC10888821 (bioRxiv, 2024).

Assay [1] has as its system Sm20S β1. As to the kind of experiment: Inhibition of Sm20S hydrolysis of mca-VDQMDGW-K. The format is biochemical, Schistosoma mansoni.
Assay [2] has as its target T1, Sm20S β2 subunit (Schistosoma mansoni, UniProt G4VSW3).
T1 sequence (G4VSW3 39-281): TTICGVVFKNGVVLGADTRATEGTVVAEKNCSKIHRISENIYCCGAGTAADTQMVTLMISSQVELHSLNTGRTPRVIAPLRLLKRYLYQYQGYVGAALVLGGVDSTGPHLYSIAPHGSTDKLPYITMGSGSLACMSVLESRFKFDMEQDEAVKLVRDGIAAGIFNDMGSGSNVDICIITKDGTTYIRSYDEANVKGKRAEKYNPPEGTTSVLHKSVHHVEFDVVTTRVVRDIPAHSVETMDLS
T1 sequence (UPI0001A6248C 1-194 partner): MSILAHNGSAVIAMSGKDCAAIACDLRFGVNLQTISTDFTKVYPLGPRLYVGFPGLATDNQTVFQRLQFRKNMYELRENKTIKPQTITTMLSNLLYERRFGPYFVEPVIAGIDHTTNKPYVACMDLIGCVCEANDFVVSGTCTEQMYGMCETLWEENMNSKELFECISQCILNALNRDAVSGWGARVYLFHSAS
Nature of the assay: Inhibition of single-step enriched Sm20S, β2 substrate. The format is biochemical. A digest of the protocol:
(§1)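 Sm20S was single-step enriched: worm lysate in Tris/E-64 pH 7.5, ammonium sulfate precipitation at 30 and 60% saturation, then 100 kDa concentration. Assay buffer contained pepstatin, E-64 and AEBSF. Substrates were mca-VDQMDGW-K(dnp)-NH2 (β1), mca-FnKRR-K(dnp)-NH2 (β2) and FNKL-amc (β5), tested across test compound concentrations. Reads were at ex/em 320/400 (mca) or 340/460 (amc). Technical triplicates.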

For assay [3], the system named is 20S proteasome of three Schistosoma species. Nature of the assay: Cross-species inhibition profile of schistosome lysates. The format is biochemical, S. mansoni, S. haematobium, S. japonicum. Conditions: lysates pre-incubated with 500 nM. A digest of the protocol:
(§2)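 Extracts of S. haematobium (0.625 μg/μL), S. japonicum and S. mansoni (1.25 μg/μL each) were enriched by ammonium sulfate precipitation. Proteasome amount was normalized by labelling with 2 μM Me4BodipyFL-Ahx3Leu3VS (37°C, 3 h) and in-gel fluorescence. Extracts were preincubated 1 h with test compound (0.125% DMSO vehicle), then mixed with an equal volume of 20 μM β1/β2 mca substrate or 40 μM Z-FNKL-amc. Buffer: 100 mM Tris pH 7.5, 50 μM E-64, 1 mM AEBSF, 2 μM pepstatin, 0.03% SDS. Triplicate wells at 24°C.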

Assay [4] has as its target T2, Sm20S β5 subunit (Schistosoma mansoni, UniProt A0A5K4F079).
T2 sequence (A0A5K4F079 63-264): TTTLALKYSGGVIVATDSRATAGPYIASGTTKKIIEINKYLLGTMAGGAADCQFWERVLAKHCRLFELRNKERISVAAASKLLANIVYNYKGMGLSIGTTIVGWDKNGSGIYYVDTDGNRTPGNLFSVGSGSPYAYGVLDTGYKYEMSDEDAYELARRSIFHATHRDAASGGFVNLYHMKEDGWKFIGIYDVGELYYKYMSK
Nature of the assay: Inhibition of single-step enriched Sm20S, β5 substrate. In kind it is biochemical. A digest of the protocol:
as §1

The subject of the next assay is Sm20S β2. Nature of the assay: Sm20S pre-incubated with 10 μM inhibitor, assayed with mca-FnKRR-K. Conditions: extended pre-incubation with 10 μM inhibitor. The format is biochemical, Schistosoma mansoni. The procedure, abridged:
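Sm20S was pre-incubated with test compound, then assayed with mca-FnKRR-K(dnp) and Z-LRR-amc. Fluorescence was read at 24°C: ex/em 320/400 nm (mca) and 360/460 nm (amc). Technical triplicates.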

Assay [5] has as its target T3, Sm20S β1 subunit (Schistosoma mansoni, UniProt G4V926).
T3 sequence (G4V926 26-225): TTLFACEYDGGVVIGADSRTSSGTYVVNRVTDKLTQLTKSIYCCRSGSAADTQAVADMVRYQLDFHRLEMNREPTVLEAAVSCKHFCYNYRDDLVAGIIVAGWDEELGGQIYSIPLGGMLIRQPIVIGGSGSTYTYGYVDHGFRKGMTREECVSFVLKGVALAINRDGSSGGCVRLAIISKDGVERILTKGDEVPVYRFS
Nature of the assay: Inhibition of single-step enriched Sm20S, β1 substrate. In kind it is biochemical. A digest of the protocol:
as §1

Assay [6] concerns the target T1, Sm20S β2 subunit. As to the kind of experiment: Dose-response assay of purified Sm20S with Z-LRR-amc. In kind it is biochemical. The conditions noted are these: read-out: inhibition of β2 subunit activity. A digest of the protocol:
(§3)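 Purified Sm20S was obtained from adult S. mansoni worms by ammonium sulfate precipitation, gel filtration and DEAE anion exchange. It was preincubated 15 min with test compound (20 μM to 9 nM, or 740 nM to 0.3 nM), then given 10 μM substrate: Suc-LLVY-amc (β5), Z-LLE-amc (β1) or Z-LRR-amc (β2). Maximum velocity over 8 sequential readings (RFU/sec) was normalized to 0.1% DMSO. Technical triplicates.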

The target in assay [7] is T2, Sm20S β5 subunit. Nature of the assay: Dose-response assay of purified Sm20S with Suc-LLVY-amc. Conditions: 500 nM inhibitor. The format is biochemical. A digest of the protocol: as §3
In assay [8] the target is T3, Sm20S β1 subunit. Nature of the assay: Dose-response assay of purified Sm20S with Z-LLE-amc. The format is biochemical. A digest of the protocol:
as §3

The subject of assay [9] is 20S proteasome β2 subunit of three Schistosoma species. As to the kind of experiment: Proteasome inhibition in three Schistosoma species, β2 substrate. In kind it is biochemical, S. mansoni, S. haematobium, S. japonicum. A digest of the protocol:
as §2

Assay [10] has as its system 20S proteasome β5 subunit of three Schistosoma species. As to the kind of experiment: Proteasome inhibition in three Schistosoma species, β5 substrate. The format is biochemical, S. mansoni, S. haematobium, S. japonicum. The procedure, abridged: as §2
The test system of assay [11] is 20S proteasome β1 subunit of three Schistosoma species. As to the kind of experiment: Proteasome inhibition in three Schistosoma species, β1 substrate. In kind it is biochemical, S. mansoni, S. haematobium, S. japonicum. The conditions noted are these: 500 nM, single-step enriched 20S, across the three species. A digest of the protocol:
as §2

The next assay deals with Sh20S β1. Nature of the assay: Proteasome inhibition in enriched extract, β1 substrate, S. haematobium. In kind it is biochemical. The conditions noted are these: 1 μM. The procedure, abridged: as §2
A further assay relates to Sj20S β1. As to the kind of experiment: Proteasome inhibition in enriched extract, β1 substrate, S. japonicum. The conditions noted are these: 1 μM. In kind it is biochemical. A digest of the protocol:
as §2

Assay [12] relates to Sm20S β1. As to the kind of experiment: Proteasome inhibition in enriched extract, β1 substrate, S. mansoni. The format is biochemical. The conditions noted are these: 1 μM. A digest of the protocol: as §2
Assay [13] concerns the target T2, Sm20S β5 subunit. Nature of the assay: Substrate hydrolysis by purified Sm20S, β5 substrates. The format is biochemical. A digest of the protocol: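 Purified Sm20S (10 nM) was incubated with 2-fold serial dilutions of Ac-FNKL-amc or Suc-LLVY-amc. Hydrolysis was monitored at 24°C (ex/em 360/460 nm) and activity was compared as a function of substrate concentration. Technical triplicates.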

Assay [14] deals with Sm20S β1. Nature of the assay: Substrate hydrolysis by purified Sm20S, β1 substrates. In kind it is biochemical, Schistosoma mansoni. Conditions: between 16 and 250 μM substrate.
The mark [15] stands for this setting: 500 nM, single-step enriched 20S, across the three species.

The star is where a group is joined. K(dnp) = lysine 2,4-dinitrophenyl (Nε-2,4-dinitrophenyl-lysine); Mca = COc1ccc2c(CC(=O)*)cc(=O)oc2c1

The IC50 is the concentration needed to halve the response being measured. Lower therefore signals inhibition by little substance. A word on the inhibition: it is the percentage by which the read-out fell short of the control. `CC(C)C[C@H](NC(=O)[C@H](Cc1ccccc1)NC(=O)c1cnccn1)B(O)O` [BTZ, bortezomib]: the “inhibition of mca-VDQMDGW-K(dnp) hydrolysis by Sm20S” value in the assay with Sm20S β1 [1] was “inhibited”. In addition, the “IC50 using the β2 substrate” value against Sm20S β2 subunit [2] (single-step enriched Sm20S, β2 substrate) is reported as “did not inhibit”. Moreover, the “cross-species subunit inhibition profile” value in assay [3] is “preferentially inhibited β1 and β5”. Further, the IC50 was 18 ± 2.05 nM against Sm20S β5 subunit [4] and 49.84 ± 0.24 nM on Sm20S β1 subunit [5]. For the same molecule, in the assay on Sm20S β2, the “effect on Sm20S β2 activity” value was “only partially inhibited”. For the same molecule, the inhibition at 0.5 µM at Sm20S β2 subunit [6] is approximately 35%. Moreover, the “inhibition of β5 subunit activity” value on Sm20S β5 subunit [7] is reported as “completely inactivated”. In addition, the “inhibition of β1 subunit activity” value on Sm20S β1 subunit [8] (500 nM inhibitor, Z-LLE-amc) is “completely inactivated”.

With `CC(C)C[C@H](NC(=O)[C@H](CCc1ccccc1)NC(=O)CN1CCOCC1)C(=O)N[C@@H](Cc1ccccc1)C(=O)N[C@@H](CC(C)C)C(=O)[C@@]1(C)CO1` [CFZ, carfilzomib], the results for the IC50 on Sm20S β2 subunit [2] and against Sm20S β5 subunit [4] were 288 ± 90 nM and 2.5 ± 0.51 nM, respectively. In addition, the “cross-species subunit inhibition profile” value in assay [3] was “inhibited β5 and β2 more than β1”. In the assay with Sm20S β2, the “effect on Sm20S β2 activity” value is recorded as “inactivated”. For the same molecule, at Sm20S β1 subunit [5] (single-step enriched Sm20S, β1 substrate), the “IC50 for the β1 subunit” value is reported as “not inhibitory”. Further, the inhibition at 0.5 µM at Sm20S β2 subunit [6] and at Sm20S β1 subunit [8] (read-out: inhibition of β1 subunit activity) was approximately 40% each time. For the same molecule, on Sm20S β5 subunit [7], the “inhibition of β5 subunit activity” value is recorded as “completely inhibited”.

Take `C[C@@]12OC(=O)[C@]1([C@@H](O)[C@@H]1C=CCCC1)NC(=O)[C@@H]2CCCl` [MZB, marizomib]: in assay [9] (setting [15]), the “reduction of β2 activity” value is listed as 66 to 48%. Besides, the “reduction of β5 activity” value in assay [10] (setting [15]) was “complete inactivation”. Further, in assay [11], the “reduction of β1 activity” value was 61 to 34%.

As for `CCCCCC(=O)N[C@@H](Cc1c[nH]c2ccccc12)C(=O)N[C@@H](Cc1c[nH]c2ccccc12)C(=O)N[C@@H](Cc1ccccc1)C(=O)[C@@]1(C)CO1` [carmaphycin-17], the “decrease of Sh20S β1 activity” value in the assay on Sh20S β1 stood at 20%. Also, the “reduction of Sj20S β1 activity” value in the assay on Sj20S β1 was found to be 47%. The “inhibition of β2 subunits” value in [9] (1 μM, three species) is ~ 60%. Besides, in assay [10] (1 μM, three species), the “inhibition of β5 subunits” value is reported as “complete inhibition”. For the same molecule, the “decrease of Sm20S β1 activity” value with Sm20S β1 [12] is 20%.

Consider Ac-FNKL-amc, for which the “substrate concentration of maximal cleavage activity” value at Sm20S β5 subunit [13] was found to be 25 µM. Besides, the “cleavage rate relative to Suc-LLVY-amc” value on Sm20S β5 subunit [13] (25 μM substrate) was “~ four-fold”.

Consider “mca-VDQMDGW-K(dnp)-NH2 (Mca-VDQMDGW-{K(dnp)-NH2}) [VDQMD*GW]”, for which, in the assay with Sm20S β1 [14], the “cleavage efficiency relative to LLE-amc” value is listed as ~ 2 fold.
